Test results reported in ChEMBL document CHEMBL2401716, “Design and stereoselective synthesis of novel isosteviol-fused pyrazolines and pyrazoles as potential anticancer agents” (Eur J Med Chem, 2013).

Legend:
Type in all cases: functional, cell-based
HeLa = assay: Antiproliferative activity against human HeLa cells after 48 hrs by MTT assay
In short: (§1)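 Cells seeded in 96-well plates and exposed to compounds for 48 h at 37 °C, 5% CO2. MTT (0.5 mg/mL) then added for 4 h. Supernatant removed, formazan dissolved in DMSO, and OD read at 570 nm. Cisplatin served as positive control.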

A549 = assay: Antiproliferative activity against human A549 cells after 48 hrs by MTT assay; conditions: A549, 48 h; in short: as §1
Raji = assay: Antiproliferative activity against human Raji cells after 48 hrs by MTT assay
In short: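 Human B-lymphoma Raji line kept in RPMI-1640 with 10% FBS and 100 U/mL penicillin at 37 °C, 5% CO2, humidified. Cells were plated in 96 wells and treated with compounds for 48 h. MTT (0.5 mg/mL) was added for 4 h, then formazan was taken up in DMSO after supernatant removal and read at 570 nm. Cisplatin served as positive control.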

SGC-7901 = assay: Antiproliferative activity against human SGC7901 cells after 48 hrs by MTT assay; conditions: SGC-7901, 48 h; in short: as §1

| IC50 (HeLa) [µM] | IC50 (A549) [µM] | IC50 (Raji) [µM] | IC50 (SGC-7901) [µM] | SMILES |
| --- | --- | --- | --- | --- |
| 24.6 | > 50 | > 50 | > 50 | CCOC(=O)[C@]1(C)CCC[C@@]2(C)[C@@H]3CC[C@@]4(C)C[C@]3(CC[C@@H]21)[C@@H]1CN(c2cc(Cl)cc(Cl)c2)N=C14 |
| > 50 | 20.2 | 27.4 | > 50 | CCOC(=O)[C@]1(C)CCC[C@@]2(C)[C@@H]3CC[C@@]4(C)C[C@]3(CC[C@@H]21)[C@@H]1CN(c2cc(F)ccc2F)N=C14 |
| 15.2 | 19 | 7.71 | 35.3 | CCOC(=O)[C@]1(C)CCC[C@@]2(C)[C@@H]3CC[C@@]4(C)C[C@]3(CC[C@@H]21)c1cnn(-c2ccccc2C)c14 |
| > 50 | 28.2 | 9.54 | 26.3 | CCOC(=O)[C@]1(C)CCC[C@@]2(C)[C@@H]3CC[C@@]4(C)C[C@]3(CC[C@@H]21)c1cnn(-c2cccc(Cl)c2)c14 |
| > 50 | > 50 | 22.1 | > 50 | CCOC(=O)[C@]1(C)CCC[C@@]2(C)[C@@H]3CC[C@@]4(C)C[C@]3(CC[C@@H]21)[C@@H]1CN(c2cccc(Cl)c2Cl)N=C14 |
| 20.3 | 11.8 | 2.09 | 9.17 | CCOC(=O)[C@]1(C)CCC[C@@]2(C)[C@@H]3CC[C@@]4(C)C[C@]3(CC[C@@H]21)c1cnn(-c2c(C)cccc2C)c14 |
| > 50 | 22.3 | 7.01 | 25.6 | CCOC(=O)[C@]1(C)CCC[C@@]2(C)[C@@H]3CC[C@@]4(C)C[C@]3(CC[C@@H]21)c1cnn(-c2ccc(F)cc2)c14 |
| > 50 | > 50 | > 50 | > 50 | CCOC(=O)[C@]1(C)CCC[C@@]2(C)[C@@H]3CC[C@@]4(C)C[C@]3(CC[C@@H]21)[C@@H]1CN(c2cccc(C)c2)N=C14 |
| > 50 | 42.3 | 14.3 | 15.6 | CCOC(=O)[C@]1(C)CCC[C@@]2(C)[C@@H]3CC[C@@]4(C)C[C@]3(CC[C@@H]21)c1cnn(-c2ccccc2[N+](=O)[O-])c14 |
| > 50 | > 50 | 13.5 | > 50 | CCOC(=O)[C@]1(C)CCC[C@@]2(C)[C@@H]3CC[C@@]4(C)C[C@]3(CC[C@@H]21)[C@@H]1CN(c2ccc(F)cc2F)N=C14 |
| > 50 | > 50 | 19.9 | > 50 | CCOC(=O)[C@]1(C)CCC[C@@]2(C)[C@@H]3CC[C@@]4(C)C[C@]3(CC[C@@H]21)[C@@H]1CN(c2ccccc2C)N=C14 |
| > 50 | 35.3 | 13.8 | 8.44 | CCOC(=O)[C@]1(C)CCC[C@@]2(C)[C@@H]3CC[C@@]4(C)C[C@]3(CC[C@@H]21)c1cnn(-c2ccc(Cl)cc2)c14 |
| 30.3 | > 50 | 12.6 | 22.5 | CCOC(=O)[C@]1(C)CCC[C@@]2(C)[C@@H]3CC[C@@]4(C)C[C@]3(CC[C@@H]21)[C@@H]1CN(c2cc(C)ccc2C)N=C14 |
| 41.1 | 17.4 | 11.3 | 30.3 | CCOC(=O)[C@]1(C)CCC[C@@]2(C)[C@@H]3CC[C@@]4(C)C[C@]3(CC[C@@H]21)c1cnn(-c2ccccc2Br)c14 |
| > 50 | > 50 | 11.2 | 28.5 | CCOC(=O)[C@]1(C)CCC[C@@]2(C)[C@@H]3CC[C@@]4(C)C[C@]3(CC[C@@H]21)[C@@H]1CN(c2ccc(C)cc2C)N=C14 |
| 37.5 | 18.2 | 3.26 | 19.3 | CCOC(=O)[C@]1(C)CCC[C@@]2(C)[C@@H]3CC[C@@]4(C)C[C@]3(CC[C@@H]21)c1cnn(-c2cccc(C)c2C)c14 |
| > 50 | > 50 | > 50 | > 50 | CCOC(=O)[C@]1(C)CCC[C@@]2(C)[C@@H]3CC[C@@]4(C)C[C@]3(CC[C@@H]21)[C@@H]1CN(c2ccc([N+](=O)[O-])cc2)N=C14 |
| 38.2 | 15.8 | 6.5 | 38.1 | CCOC(=O)[C@]1(C)CCC[C@@]2(C)[C@@H]3CC[C@@]4(C)C[C@]3(CC[C@@H]21)c1cnn(-c2ccc(C)c(C)c2)c14 |
| > 50 | 23.1 | 4.78 | 29.6 | CCOC(=O)[C@]1(C)CCC[C@@]2(C)[C@@H]3CC[C@@]4(C)C[C@]3(CC[C@@H]21)c1cnn(-c2ccc(Br)cc2)c14 |
| > 50 | > 50 | > 50 | > 50 | CCOC(=O)[C@]1(C)CCC[C@@]2(C)[C@@H]3CC[C@@]4(C)C[C@]3(CC[C@@H]21)[C@@H]1CN(c2cc(C)cc(C)c2)N=C14 |

| IC50 (HeLa) [µM] | IC50 (A549) [µM] | IC50 (Raji) [µM] | IC50 (SGC-7901) [µM] | SMILES |
| --- | --- | --- | --- | --- |
| > 50 | 12.4 | 4.84 | 13.6 | CCOC(=O)[C@]1(C)CCC[C@@]2(C)[C@@H]3CC[C@@]4(C)C[C@]3(CC[C@@H]21)c1cnn(-c2cccc(C)c2)c14 |
| 29.1 | 13.7 | 3.91 | 29.4 | CCOC(=O)[C@]1(C)CCC[C@@]2(C)[C@@H]3CC[C@@]4(C)C[C@]3(CC[C@@H]21)[C@@H]1CN(c2ccc(C)cc2)N=C14 |
| > 50 | 27 | 4.15 | 35.6 | CCOC(=O)[C@]1(C)CCC[C@@]2(C)[C@@H]3CC[C@@]4(C)C[C@]3(CC[C@@H]21)c1cnn(-c2ccccc2F)c14 |
| > 50 | > 50 | 7.4 | > 50 | CCOC(=O)[C@]1(C)CCC[C@@]2(C)[C@@H]3CC[C@@]4(C)C[C@]3(CC[C@@H]21)c1cnn(-c2cccc([N+](=O)[O-])c2)c14 |
| 42.5 | 25.4 | 11.4 | 17.6 | CCOC(=O)[C@]1(C)CCC[C@@]2(C)[C@@H]3CC[C@@]4(C)C[C@]3(CC[C@@H]21)c1cnn(-c2ccccc2)c14 |
| > 50 | > 50 | 10.2 | > 50 | CCOC(=O)[C@]1(C)CCC[C@@]2(C)[C@@H]3CC[C@@]4(C)C[C@]3(CC[C@@H]21)c1cnn(-c2ccc([N+](=O)[O-])cc2)c14 |
| > 50 | > 50 | > 50 | > 50 | CCOC(=O)[C@]1(C)CCC[C@@]2(C)[C@@H]3CC[C@@]4(C)C[C@]3(CC[C@@H]21)[C@@H]1CN(c2ccccc2Cl)N=C14 |
| > 50 | > 50 | 8.82 | 31.9 | CCOC(=O)[C@]1(C)CCC[C@@]2(C)[C@@H]3CC[C@@]4(C)C[C@]3(CC[C@@H]21)[C@@H]1CN(c2cccc(C)c2C)N=C14 |
| > 50 | > 50 | 12.5 | > 50 | CCOC(=O)[C@]1(C)CCC[C@@]2(C)[C@@H]3CC[C@@]4(C)C[C@]3(CC[C@@H]21)c1cnn(-c2cc(C)cc(C)c2)c14 |
| > 50 | 20.1 | 9.96 | 28.4 | CCOC(=O)[C@]1(C)CCC[C@@]2(C)[C@@H]3CC[C@@]4(C)C[C@]3(CC[C@@H]21)c1cnn(-c2ccc(F)cc2F)c14 |
| > 50 | > 50 | 29.1 | > 50 | CCOC(=O)[C@]1(C)CCC[C@@]2(C)[C@@H]3CC[C@@]4(C)C[C@]3(CC[C@@H]21)[C@@H]1CN(c2cccc(F)c2)N=C14 |
| > 50 | > 50 | > 50 | > 50 | CCOC(=O)[C@]1(C)CCC[C@@]2(C)[C@@H]3CC[C@@]4(C)C[C@]3(CC[C@@H]21)[C@@H]1CN(c2cccc([N+](=O)[O-])c2)N=C14 |
| > 50 | 32.6 | 17.2 | 34.7 | CCOC(=O)[C@]1(C)CCC[C@@]2(C)[C@@H]3CC[C@@]4(C)C[C@]3(CC[C@@H]21)[C@@H]1CN(c2ccccc2F)N=C14 |
| > 50 | > 50 | 11.7 | > 50 | CCOC(=O)[C@]1(C)CCC[C@@]2(C)[C@@H]3CC[C@@]4(C)C[C@]3(CC[C@@H]21)c1cnn(-c2cc(Cl)ccc2Cl)c14 |
| > 50 | > 50 | > 50 | > 50 | CCOC(=O)[C@]1(C)CCC[C@@]2(C)[C@@H]3CC[C@@]4(C)C[C@]3(CC[C@@H]21)[C@@H]1CN(c2ccc(Cl)c(Cl)c2)N=C14 |
| > 50 | > 50 | 15.8 | > 50 | CCOC(=O)[C@]1(C)CCC[C@@]2(C)[C@@H]3CC[C@@]4(C)C[C@]3(CC[C@@H]21)c1cnn(-c2cc(Cl)cc(Cl)c2)c14 |
| > 50 | > 50 | 4.51 | > 50 | CCOC(=O)[C@]1(C)CCC[C@@]2(C)[C@@H]3CC[C@@]4(C)C[C@]3(CC[C@@H]21)[C@@H]1CN(c2ccc(F)cc2)N=C14 |
| > 50 | > 50 | 7.21 | > 50 | CCOC(=O)[C@]1(C)CCC[C@@]2(C)[C@@H]3CC[C@@]4(C)C[C@]3(CC[C@@H]21)[C@@H]1CN(c2cccc(C(F)(F)F)c2)N=C14 |
| 31.2 | 17.8 | 12.2 | 34 | CCOC(=O)[C@]1(C)CCC[C@@]2(C)[C@@H]3CC[C@@]4(C)C[C@]3(CC[C@@H]21)[C@@H]1CN(c2ccc(OC)cc2)N=C14 |
